Assay results reported in paper PMC4562733 (International Journal of Nanomedicine, 2015).
In brackets after ≈: the same amount, converted by molar mass.

Tests used:
[1] = Release of free PTX in PBS; type: physicochemical; details: PBS pH 7.4, 37°C, 4 hours
How it was run: (§1)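 Test conjugate was dissolved at 5 mg per 2.5 mL in PBS pH 7.4 or human plasma and held at 37°C for up to 12 hours. Aliquots were drawn at set times and free PTX was extracted into ethyl acetate. Free PTX was quantified by reverse-phase C18 HPLC at 1 mL per minute and 30°C, with UV detection at 227 nm.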

MCF-7 tumors = test: In vivo antitumor activity; design: species or system nude mice; details: MCF-7-bearing mice; for tumor growth inhibition rate: 5 mg/kg i.v. every 3 days, five injections
How it was run: (§2)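 Tumor cells implanted in the upper right axillary fossa of nude mice; treatment began when tumors reached 0.2–0.5 cm diameter. Mice were randomized to four groups (n=5): PBS pH 7.4 control, free paclitaxel, or test conjugates, each at 5 mg/kg in 0.2 mL. Dosing was by tail vein every 3 days, five injections over 15 days. Tumor volume and body weight were recorded daily; values are mean ± SD.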

[2] = test system: MDA-MB-231, MCF-7, and A549 cancer cells; test: Cell viability; type: cell-based, human
How it was run: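 MTT assay. Cells were plated at 5×10^3 per well and exposed for 48 h to PTX or the conjugates (theoretical PTX content 45.93% and 47.71%) at […]–1 μg/mL, equal to 0.01435–0.4771 μg/mL conjugated PTX. Each drug was tested in six wells. MTT (5 mg/mL stock) was then added and absorbance read at 490 nm.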

[3] = PTX loading by HPLC standard curve; type: physicochemical; details: HPLC peak area versus PTX content, n=5
How it was run: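 PTX content of the conjugate was calculated theoretically and checked against an HPLC standard curve of peak area versus PTX content, with standards in anhydrous ethyl alcohol.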

A549 tumors = test: In vivo antitumor activity; design: species or system nude mice; details: for tumor growth inhibition rate: 5 mg/kg i.v. every 3 days, five injections
How it was run: as §2

A549 cells [4] = test: Apoptosis study, PI staining and flow cytometry; type: cell-based, human; details: A549, 24 hours, 1 mg/mL
How it was run: (§3)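 Cells grown at 37°C, 5% CO2 in DMEM or RPMI 1640 with 10% FBS and penicillin/streptomycin. They were exposed for 24 h to free PTX or the fluorescein-labelled folate–PTX conjugates, added as a 1 mg/mL solution. Cells were then resuspended in binding buffer, stained with propidium iodide, and analysed at once by flow cytometry. The PI-positive late apoptotic/necrotic quadrant (Q4) was scored.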

A549 cells [5] = test: Cellular uptake by flow cytometry; type: cell-based, human; details: A549, 1 mg/mL, 8 hours
How it was run: (§4)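 Cells were seeded at 5×10^5 per well in culture medium (37°C, 5% CO2) and left overnight. They were then given 1 mg/mL solution of the FITC- or 5-aminofluorescein-labelled folate–PTX conjugates and incubated 8 h at 37°C. Cells were resuspended in PBS and immediately analysed by flow cytometry for percentage of fluorescent cells.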

MCF-7 cells [6] = test: Apoptosis study, PI staining and flow cytometry; type: cell-based, human; details: MCF-7, 24 hours, 1 mg/mL
How it was run: as §3

MDA-MB-231 cells [7] = test: Cellular uptake by flow cytometry; type: cell-based, human; details: MDA-MB-231, 1 mg/mL, 8 hours
How it was run: as §4

MDA-MB-231 cells [8] = test: Apoptosis study, PI staining and flow cytometry; type: cell-based, human; details: MDA-MB-231, 24 hours, 1 mg/mL
How it was run: as §3

MCF-7 cells [9] = test: Cellular uptake by flow cytometry; type: cell-based, human; details: MCF-7, 1 mg/mL, 8 hours
How it was run: as §4

HEK293 cells = test: Cellular uptake by flow cytometry; type: cell-based, human; details: HEK293 normal cells, 1 mg/mL, 8 hours
How it was run: as §4

[10] = test system: tumor cell lines (MDA-MB-231, MCF-7, A549); test: Cellular uptake by flow cytometry, tumor groups together; type: cell-based, human; details: range over the three tumor cell lines
How it was run: as §4

[11] = Release of free PTX in human plasma, HPLC; type: in vitro ADME; details: 37°C, 4 hours
How it was run: as §1

Aqueous solubility = type: physicochemical; details: water, room temperature (25°C), n=4
Acute toxicity = details: both, Kunming, mouse, in vivo, iv
normal (Kunming) mice = test: Acute toxicity; details: tail vein, mice

Compound | free PTX released [1] [%] | tumor growth inhibition rate (MCF-7 tumors) | PTX loading [3] | tumor growth inhibition rate (A549 tumors; A549-bearing mice) [%] | late apoptosis/necrotic value (Q4) (A549 cells [4]) [%] | cell uptake rate (A549 cells [5]) [%] | late apoptosis/necrotic value (Q4) (MCF-7 cells [6]) [%] | cell uptake rate (MDA-MB-231 cells [7]) [%] | late apoptosis/necrotic value (Q4) (MDA-MB-231 cells [8]) [%] | cell uptake rate (MCF-7 cells [9]) [%] | cell uptake rate (HEK293 cells) [%] | percentage cell uptake in the tumor groups [10] | decrease of body weight, of original weight (A549 tumors; A549-bearing mice) | also measured
folic acid-fluorescein-5(6)-isothiocyanate-arginine-paclitaxel [FA-FITC-Arg-PTX] | 25.8 | 57.63% | 38.70%±0.49% | 48.65 | 16.8 | 63.2 | 26.7 | 89.6 | 36.5 | 78.1 | 2.1 | 63.22%–89.63% | – | cell viability ([2]; tumor cells, high doses): approximately 20%
CC(=O)O[C@H]1C(=O)[C@@]2(C)[C@H]([C@H](OC(=O)c3ccccc3)[C@]3(O)C[C@H](OC(=O)[C@H](OC(=O)[C@H](CCC(=O)Nc4ccc5c(c4)C(=O)OC54c5ccc(O)cc5Oc5cc(O)ccc54)NC(=O)CC[C@H](NC(=O)c4ccc(NCc5cnc6nc(N)[nH]c(=O)c6n5)cc4)C(=O)O)[C@@H](NC(=O)c4ccccc4)c4ccccc4)C(C)=C1C3(C)C)[C@]1(OC(C)=O)CO[C@@H]1C[C@@H]2O [FA-5AF-Glu-PTX, folic acid-5-aminofluorescein-glutamic-paclitaxel] | 23.3 | – | 32.19%±0.35% | – | 16.3 | 59.0 | 27.9 | 85.9 | 34.1 | 75.1 | 1.9 | 59.01%–85.93% | about 2% | body weight change during treatment (MCF-7 tumors): gradual increase; inhibition rate relative to free PTX (A549 tumors; A549 tumor): ~1.3 times; free PTX released [11]: 54.84%; solubility (Aqueous solubility): 6410 ± 180 µg/mL (≈ 3.69 mM)
CC(=O)O[C@H]1C(=O)[C@@]2(C)[C@H]([C@H](OC(=O)c3ccccc3)[C@]3(O)C[C@H](OC(=O)[C@H](O)[C@@H](NC(=O)c4ccccc4)c4ccccc4)C(C)=C1C3(C)C)[C@]1(OC(C)=O)CO[C@@H]1C[C@@H]2O [PTX, Paclitaxel, reference compound] | – | about 38.16% | – | 35.23 | 14.6 | – | 19.9 | – | 25.8 | – | – | – | about 25.34% | body weight loss (MCF-7 tumors; end of treatment): 3.88 g; body weight loss, of original body weight (MCF-7 tumors; end of treatment): approximately 20%; inhibition ratio (of total cells) ([2]; MTT, 48 hours, three tumor cell lines, maximum reached): ≤ 62.4%; decrease of body weight (A549 tumors; A549-bearing mice): 3.92 g; LD50 at 14 days (Acute toxicity): 25.48 ± 0.17 mg/kg; survival rate (normal (Kunming) mice; 15 mg/kg): 90%; survival rate (normal (Kunming) mice; 45 mg/kg): 0%
